Results: ChEMBL document CHEMBL2057168, “(1aR,5aR)1a,3,5,5a-Tetrahydro-1H-2,3-diaza-cyclopropa[a]pentalene-4-carboxylic acid (MK-1903): a potent GPR109a agonist that lowers free fatty acids in humans” (J Med Chem, 2012)
Activity calls are given as the source filed them. No cut-off for these calls is given here.

Assays:
[1] = molecular target: Hydroxycarboxylic acid receptor 3 (Homo sapiens) (UniProt P49019); assay: Agonist activity at human GPR109b assessed as decrease in forskolin-stimulated cAMP production by HTRF assay; assay type: functional
Hydroxycarboxylic acid receptor 3 (Homo sapiens), sequence (P49019 whole entry): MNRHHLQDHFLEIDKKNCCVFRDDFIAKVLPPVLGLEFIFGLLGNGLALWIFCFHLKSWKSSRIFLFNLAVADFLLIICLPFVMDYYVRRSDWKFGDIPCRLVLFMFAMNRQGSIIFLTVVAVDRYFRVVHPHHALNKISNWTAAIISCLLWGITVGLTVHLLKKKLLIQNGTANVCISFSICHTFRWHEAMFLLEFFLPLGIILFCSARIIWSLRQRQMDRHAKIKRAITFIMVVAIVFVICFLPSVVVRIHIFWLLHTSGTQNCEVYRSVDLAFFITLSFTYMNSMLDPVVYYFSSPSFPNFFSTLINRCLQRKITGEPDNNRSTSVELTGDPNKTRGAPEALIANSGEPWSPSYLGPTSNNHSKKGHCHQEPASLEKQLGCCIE

Rattus norvegicus [2] = assay: Antidyslipedic activity in fasted Sprague-Dawley rat assessed as decrease in free fatty acid level at 0.001 mg/kg, po by NEFA C-free fatty acid assay; assay type: functional, organism-based; parameters: dose 0.001 mg/kg
Summary of the method: (§1)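 Male Sprague-Dawley rats fasted, compound by oral gavage, serial plasma sampling after dosing for free fatty acids over a time course; vehicle-dosed control group.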

Mus musculus [3] = assay: Toxicity in C57/Bl6 mouse assessed as increase in cutaneous blood flow in ear at 100 mg/kg, ip after 5 mins relative to vehicle treated control by laser doppler flowmetry; assay type: organism-based; parameters: dose 100 mg/kg, route intraperitoneal; conditions: in vivo
Summary of the method: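 Male C57/Bl6 mice (8–10 weeks, ~25 g) anesthetized with Nembutal ip (80 mg/10 mL/kg). Ear perfusion recorded by laser Doppler imaging: 3 min baseline, then vehicle (PBS, 40% HPBCD or 0.5% methylcellulose) or compound given ip at 5 mL/kg through a preinserted syringe, with readings for ~15 min. Expressed as % change of perfusion over baseline.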

Cytochrome P450 2D6 = Cytochrome P450 2D6 (Homo sapiens, UniProt P10635); assay: Activity at CYP2D6; assay type: ADME
Cytochrome P450 2D6, sequence (P10635 whole entry): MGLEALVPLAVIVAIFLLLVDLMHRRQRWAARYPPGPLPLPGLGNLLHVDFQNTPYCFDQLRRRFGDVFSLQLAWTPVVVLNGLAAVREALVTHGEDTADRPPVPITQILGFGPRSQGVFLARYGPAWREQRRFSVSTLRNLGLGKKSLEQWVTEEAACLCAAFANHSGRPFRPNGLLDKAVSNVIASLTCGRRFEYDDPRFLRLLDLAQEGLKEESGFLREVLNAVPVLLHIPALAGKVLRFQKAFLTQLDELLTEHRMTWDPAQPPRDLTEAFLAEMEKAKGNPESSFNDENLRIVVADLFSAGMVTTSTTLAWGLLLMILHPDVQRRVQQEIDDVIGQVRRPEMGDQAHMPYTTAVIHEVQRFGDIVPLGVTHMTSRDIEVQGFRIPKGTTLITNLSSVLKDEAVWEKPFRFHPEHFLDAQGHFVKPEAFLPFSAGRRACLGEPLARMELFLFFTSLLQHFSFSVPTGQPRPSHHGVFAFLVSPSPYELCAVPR

Cytochrome P450 2C8 = molecular target: T1, Cytochrome P450 2C8 (Homo sapiens, UniProt P10632); assay: Activity at CYP2C8; assay type: ADME
T1 sequence (P10632 whole entry): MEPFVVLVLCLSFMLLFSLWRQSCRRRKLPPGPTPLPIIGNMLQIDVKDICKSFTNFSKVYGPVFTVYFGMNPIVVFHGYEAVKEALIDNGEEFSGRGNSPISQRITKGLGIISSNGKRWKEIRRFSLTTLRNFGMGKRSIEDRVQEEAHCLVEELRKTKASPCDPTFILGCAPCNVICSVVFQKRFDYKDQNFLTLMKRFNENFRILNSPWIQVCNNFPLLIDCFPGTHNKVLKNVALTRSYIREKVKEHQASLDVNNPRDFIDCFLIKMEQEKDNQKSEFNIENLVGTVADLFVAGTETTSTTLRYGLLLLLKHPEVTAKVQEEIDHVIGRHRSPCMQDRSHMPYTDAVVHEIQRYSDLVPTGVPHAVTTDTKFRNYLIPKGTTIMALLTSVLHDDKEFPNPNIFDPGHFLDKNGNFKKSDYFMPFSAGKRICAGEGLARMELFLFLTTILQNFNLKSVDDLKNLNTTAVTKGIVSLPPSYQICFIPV

Cytochrome P450 2C9 = Cytochrome P450 2C9 (Homo sapiens, UniProt P11712); assay: Activity at CYP2C9; assay type: ADME
Cytochrome P450 2C9, sequence (P11712 whole entry): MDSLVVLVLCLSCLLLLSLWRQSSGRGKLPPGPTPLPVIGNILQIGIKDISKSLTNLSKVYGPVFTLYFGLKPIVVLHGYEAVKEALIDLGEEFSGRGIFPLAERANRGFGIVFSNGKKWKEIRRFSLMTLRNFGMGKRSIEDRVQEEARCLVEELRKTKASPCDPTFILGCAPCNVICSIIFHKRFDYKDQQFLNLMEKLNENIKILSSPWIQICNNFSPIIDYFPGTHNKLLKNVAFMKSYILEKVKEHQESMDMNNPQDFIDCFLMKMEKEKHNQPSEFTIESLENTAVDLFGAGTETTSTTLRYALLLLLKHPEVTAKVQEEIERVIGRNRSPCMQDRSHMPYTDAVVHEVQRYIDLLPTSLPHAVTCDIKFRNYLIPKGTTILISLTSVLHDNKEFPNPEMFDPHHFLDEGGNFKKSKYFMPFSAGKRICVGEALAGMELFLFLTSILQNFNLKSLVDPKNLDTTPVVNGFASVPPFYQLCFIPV

Cytochrome P450 3A4 = Cytochrome P450 3A4 (Homo sapiens, UniProt P08684); assay: Activity at CYP3A4; assay type: ADME
Cytochrome P450 3A4, sequence (P08684 whole entry): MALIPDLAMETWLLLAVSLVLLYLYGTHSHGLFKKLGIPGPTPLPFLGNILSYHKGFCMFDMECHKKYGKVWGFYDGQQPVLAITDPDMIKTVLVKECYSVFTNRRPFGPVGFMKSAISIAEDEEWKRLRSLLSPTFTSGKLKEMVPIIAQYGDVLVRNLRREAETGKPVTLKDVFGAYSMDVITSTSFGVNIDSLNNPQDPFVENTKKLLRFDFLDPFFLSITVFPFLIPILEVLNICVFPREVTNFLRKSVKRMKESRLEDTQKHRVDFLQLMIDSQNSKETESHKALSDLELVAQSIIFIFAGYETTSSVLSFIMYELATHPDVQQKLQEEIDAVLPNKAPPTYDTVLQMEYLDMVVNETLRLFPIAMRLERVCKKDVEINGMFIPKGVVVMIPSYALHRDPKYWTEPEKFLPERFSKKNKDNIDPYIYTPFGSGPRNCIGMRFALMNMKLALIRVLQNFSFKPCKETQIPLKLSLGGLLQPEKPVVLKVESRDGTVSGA

Rattus norvegicus [4] = assay: Antidyslipedic activity in fasted Sprague-Dawley rat assessed as decrease in free fatty acid level at 0.01 to 100 mg/kg, po by NEFA C-free fatty acid assay; assay type: functional; parameters: scale not given: the % may be the effect or the level left; conditions: dose mg/kg 0.01-100; summary of the method: as §1
Rattus norvegicus [5] = assay: Antidyslipedic activity in fasted Sprague-Dawley rat assessed as decrease in free fatty acid level at 0.1 to 30 mg/kg, po by NEFA C-free fatty acid assay; assay type: functional; parameters: scale not given: the % may be the effect or the level left; conditions: dose mg/kg 0.1-30; summary of the method: as §1
[6] = Blood clearance in mouse; assay type: ADME, organism-based; conditions: whole blood
Summary of the method: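 Pharmacokinetics across species; for mice, clearance determined in blood rather than plasma following dosing.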

[7] = Volume of distribution in mouse; assay type: ADME, organism-based; conditions: in vivo
[8] = Terminal half life in mouse; assay type: ADME, organism-based; conditions: in vivo, read-out: beta t1/2 (converted)
Mus musculus [9] = assay: Dose normalized Cmax in po dosed mouse; assay type: ADME, organism-based; conditions: in vivo
Mus musculus [10] = assay: Dose normalized AUC in po dosed mouse; assay type: ADME, organism-based; conditions: in vivo
[11] = Oral bioavailability in mouse; assay type: ADME, organism-based; conditions: in vivo
[12] = Plasma clearance in Sprague-Dawley rat at 2 mg/kg, iv; assay type: ADME, organism-based; parameters: dose 2 mg/kg, route intravenous
Summary of the method: (§2)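 Male Sprague-Dawley rats were dosed at 10 mg/kg po or 2 mg/kg iv in 80% PEG400/20% phosphate-buffered saline, fasted overnight before the oral dose. Jugular blood was sampled serially from 0.25 to 21 h over 24 h, and heparinized plasma was prepared. Drug was assayed by HPLC/MS/MS (quantitation range 1–2000 ng/mL).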

[13] = Volume of distribution in Sprague-Dawley rat at 2 mg/kg, iv; assay type: ADME, organism-based; parameters: dose 2 mg/kg, route intravenous; conditions: in vivo
Summary of the method: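 Male Sprague–Dawley rats dosed iv at 2 mg/kg in 80% PEG400/20% phosphate buffered saline. Jugular vein blood was serially sampled over 24 h, and plasma was prepared from sodium heparin blood. Plasma was analysed by HPLC/MS/MS (LLOQ 1 ng/mL, ULOQ 2000 ng/mL).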

[14] = Terminal half life in Sprague-Dawley rat at 2 mg/kg, iv; assay type: ADME, organism-based; parameters: dose 2 mg/kg, route intravenous; conditions: in vivo, read-out: beta t1/2 (converted); summary of the method: as §2
Rattus norvegicus [15] = assay: Dose normalized Cmax in Sprague-Dawley rat at 10 mg/kg, po; assay type: ADME, organism-based; parameters: dose 10 mg/kg, route oral; conditions: in vivo; summary of the method: as §2
Rattus norvegicus [16] = assay: Dose normalized AUC in Sprague-Dawley rat at 10 mg/kg, po; assay type: ADME, organism-based; parameters: dose 10 mg/kg, route oral; conditions: in vivo; summary of the method: as §2
[17] = Oral bioavailability in Sprague-Dawley rat at 10 mg/kg; assay type: ADME, organism-based; conditions: in vivo; summary of the method: as §2
[18] = Plasma clearance in dog; assay type: ADME, organism-based, Canis lupus familiaris
[19] = Volume of distribution in dog; assay type: ADME, organism-based, Canis lupus familiaris; conditions: in vivo
[20] = Terminal half life in dog; assay type: ADME, organism-based, Canis lupus familiaris; conditions: in vivo, read-out: beta t1/2 (converted)
Canis familiaris [21] = assay: Dose normalized Cmax in po dosed dog; assay type: ADME, organism-based, Canis lupus familiaris; conditions: in vivo
Canis familiaris [22] = assay: Dose normalized AUC in po dosed dog; assay type: ADME, organism-based, Canis lupus familiaris; conditions: in vivo
[23] = Oral bioavailability in dog; assay type: ADME, organism-based, Canis lupus familiaris; conditions: in vivo

In the case of C[C@@H]1[C@@H]2Cc3c(C(=O)O)n[nH]c3[C@H]12 [listing 1 of 2 here], the Activity [1] is reported as “inactive” and the Activity (Rattus norvegicus [2]) is reported as “inactive”.

With CCCCC[C@H]1[C@@H]2Cc3c(C(=O)O)n[nH]c3[C@H]12 (racemic) the Activity [1] was “inactive”.

For C1Cc2[nH]nc(-c3nn[nH]n3)c2C1, the Activity [1] was “inactive”.

For O=C(O)c1n[nH]c2c1C[C@H]1[C@H](Cc3ccccc3)[C@@H]21 (racemic), the Activity [1] was “inactive”.

For CCC[C@@H]1[C@@H]2Cc3c(C(=O)O)n[nH]c3[C@H]12 (racemic), the Activity [1] was “inactive”.

In the case of O=C(O)c1cccnc1 [NIACIN], the Activity [1] is reported as “inactive” and the Activity (Mus musculus [3]) is reported as 60%.

For C[C@H]1[C@H]2Cc3c(C(=O)O)n[nH]c3[C@@H]12, the Activity [1] was “inactive”.

For C=CC[C@@H]1[C@@H]2Cc3c(C(=O)O)n[nH]c3[C@H]12 (racemic), the Activity [1] was “inactive”.

With O=C(O)c1n[nH]c2c1C[C@H]1[C@@H](COc3ccccc3)[C@@H]21 (racemic) the Activity [1] was “inactive”.

With CCCC[C@H]1[C@@H]2Cc3c(C(=O)O)n[nH]c3[C@H]12 (racemic) the Activity [1] was “inactive”.

In the case of C=C[C@@H]1[C@@H]2Cc3c(C(=O)O)n[nH]c3[C@H]12 (racemic), the Activity [1] is reported as “inactive”.

In the case of O=C(O)c1n[nH]c2c1C[C@H]1[C@@H](CC3CC3)[C@@H]21 (racemic; form 2), the Activity [1] is reported as “inactive”.

For CC[C@@H]1[C@@H]2Cc3c(C(=O)O)n[nH]c3[C@H]12 (racemic; form 1), the Activity [1] was “inactive”.

In the case of O=C(O)c1n[nH]c2c1C[C@H]1[C@H](c3ccccc3)[C@@H]21 (racemic), the Activity [1] is reported as “inactive”.

For CCOC[C@@H]1[C@@H]2Cc3c(C(=O)O)n[nH]c3[C@H]12 (racemic), the Activity [1] was “inactive”.

For CSC[C@@H]1[C@@H]2Cc3c(C(=O)O)n[nH]c3[C@H]12 (racemic), the Activity [1] was “inactive”.

In the case of C[C@@H]1[C@@H]2Cc3c(C(=O)O)n[nH]c3[C@H]12 [listing 2 of 2 here], the Activity (Cytochrome P450 2D6) is reported as “Not Active”, the Activity (Cytochrome P450 2C8) is reported as “Not Active” and the Activity (Cytochrome P450 2C9) is reported as “Not Active”. For the same compound, the Activity (Cytochrome P450 3A4) was “Not Active”, the Activity (Rattus norvegicus [4]) was 90% and the Activity (Rattus norvegicus [5]) was 90%. It also gave an Activity (Mus musculus [3]) of 30%, a clearance [6] of 35 mL/min/kg and a Vd [7] of 0.61 L/kg. For the same compound, the half-life [8] was 0.3 h, the Cmax/dose (Mus musculus [9]) was 1.5 µM·kg/mg and the AUC/dose (Mus musculus [10]) was 1.4 µM·kg·h/mg. The bioavailability [11] was 51%, the clearance [12] was 17 mL/min/kg and the Vd [13] was 0.53 L/kg. It also gave a half-life [14] of 2.4 h, a Cmax/dose (Rattus norvegicus [15]) of 5 µM·kg/mg and an AUC/dose (Rattus norvegicus [16]) of 5.1 µM·kg·h/mg. The bioavailability [17] was 90%, the clearance [18] was 2.4 mL/min/kg and the Vd [19] was 0.22 L/kg. The half-life [20] was 2.1 h, the Cmax/dose (Canis familiaris [21]) was 26 µM·kg/mg and the AUC/dose (Canis familiaris [22]) was 44.4 µM·kg·h/mg. It also gave a bioavailability [23] of 100%.

In the case of CCC[C@H]1[C@@H]2Cc3c(C(=O)O)n[nH]c3[C@H]12 (racemic), the Activity [1] is reported as “inactive”.

With CC[C@H]1[C@@H]2Cc3c(C(=O)O)n[nH]c3[C@H]12 (racemic) the Activity [1] was “inactive”.

With O=C(O)c1n[nH]c2c1CC1CC21 (racemic) the Activity [1] was “inactive”.

With C[C@@H]1[C@H]2Cc3c(C(=O)O)n[nH]c3[C@@H]12 the Activity [1] was “inactive”.

With C[C@H]1[C@@H]2Cc3c(C(=O)O)n[nH]c3[C@H]12 (racemic) the Activity [1] was “inactive”.

With CC(C)CC[C@H]1[C@@H]2Cc3c(C(=O)O)n[nH]c3[C@H]12 (racemic) the Activity [1] was “inactive”.

In the case of O=C(O)c1n[nH]c2c1C[C@@H]1[C@H]2[C@@H]1C1CC1 (racemic), the Activity [1] is reported as “inactive”.

For C=C[C@H]1[C@@H]2Cc3c(C(=O)O)n[nH]c3[C@H]12 (racemic), the Activity [1] was “inactive”.

For CC(C)C[C@@H]1[C@@H]2Cc3c(C(=O)O)n[nH]c3[C@H]12 (racemic), the Activity [1] was “inactive”.

With CC1(C)C2Cc3c(C(=O)O)n[nH]c3C21 (racemic) the Activity [1] was “inactive”.

For CC(C)CC[C@@H]1[C@@H]2Cc3c(C(=O)O)n[nH]c3[C@H]12 (racemic), the Activity [1] was “inactive”.

For COC[C@H]1[C@@H]2Cc3c(C(=O)O)n[nH]c3[C@H]12 (racemic), the Activity [1] was “inactive”.

For CC(C)C[C@H]1[C@@H]2Cc3c(C(=O)O)n[nH]c3[C@@H]21 (racemic), the Activity [1] was “inactive”.

In the case of CCCCC[C@@H]1[C@@H]2Cc3c(C(=O)O)n[nH]c3[C@H]12 (racemic), the Activity [1] is reported as “inactive”.

For CC(C)[C@@H]1[C@@H]2Cc3c(C(=O)O)n[nH]c3[C@@H]21 (racemic), the Activity [1] was “inactive”.

In the case of C[C@@H]1[C@@H]2Cc3c(C(=O)O)n[nH]c3[C@H]12 (racemic), the Activity [1] is reported as “inactive”.

For C[C@H]1[C@@H]2Cc3c(C(=O)O)n[nH]c3[C@H]12, the Activity [1] was “inactive”.

In the case of C=CC[C@H]1[C@@H]2Cc3c(C(=O)O)n[nH]c3[C@H]12 (racemic), the Activity [1] is reported as “inactive”.

In the case of COC[C@@H]1[C@@H]2Cc3c(C(=O)O)n[nH]c3[C@H]12 (racemic), the Activity [1] is reported as “inactive”.

For CCOC[C@H]1[C@@H]2Cc3c(C(=O)O)n[nH]c3[C@H]12 (racemic), the Activity [1] was “inactive”.

For CCCC[C@@H]1[C@@H]2Cc3c(C(=O)O)n[nH]c3[C@H]12 (racemic), the Activity [1] was “inactive”.

In the case of CC[C@@H]1[C@@H]2Cc3c(C(=O)O)n[nH]c3[C@H]12 (racemic; form 2), the Activity [1] is reported as “inactive”.

For O=C(O)c1n[nH]c2c1C[C@H]1[C@@H](CC3CC3)[C@@H]21 (racemic; form 1), the Activity [1] was “inactive”.

In the case of CSC[C@H]1[C@@H]2Cc3c(C(=O)O)n[nH]c3[C@H]12 (racemic), the Activity [1] is reported as “inactive”.
